From ChEMBL document CHEMBL5344453, “Selective Recognition of c-KIT 1 G-Quadruplex by Structural Tuning of Heteroaromatic Scaffolds and Side Chains” (ACS Med Chem Lett, 2024)

Experiments:
Quadruplex DNA [1] = assay: Stabilization of calf thymus […] ds DNA 5-FAM-CAATCGGATCGAATTCGATCCGATTG-TAMRA-3 assessed as change in melting temperature at 1 uM incubated for 1 hr in dark condition by FRET-based melting assay; assay type: nucleic-acid assay; conditions: Bos taurus
Method in brief: (§1)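 FRET melting of dual-fluorophore-tagged oligonucleotides (200 nM) in 60 mM potassium cacodylate buffer, pH 7.4, with ligand at 1 μM; ΔTm taken against the ligand-free oligonucleotide Tm as control.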

Quadruplex DNA [2] = assay: Stabilization of G-quadruplex c-KIT1 5-FAM-GGGAGGGCGCTGGGAGGAGGG-TAMRA-3 (unknown origin) assessed as change in melting temperature at 1 uM incubated for 1 hr in dark condition by FRET-based melting assay; assay type: nucleic-acid assay; method in brief: as §1
Quadruplex DNA [3] = assay: Stabilization of G-quadruplex VEGF 5-FAM-CGGGGCGGGCCGGGGGCGGGGT-TAMRA-3 (unknown origin) assessed as change in melting temperature at 1 uM incubated for 1 hr in dark condition by FRET-based melting assay; assay type: nucleic-acid assay; method in brief: as §1
Quadruplex DNA [4] = assay: Stabilization of G-quadruplex c-KIT2 5-FAM-GGGCGGGCGCGAGGGAGGGG-TAMRA-3 (unknown origin) assessed as change in melting temperature at 1 uM incubated for 1 hr in dark condition by FRET-based melting assay; assay type: nucleic-acid assay; method in brief: as §1
Quadruplex DNA [5] = assay: Stabilization of G-quadruplex BCL2 5-FAM-AGGGGCGGGCGCGGGAGGAAGGGGGCGGGAGCGGGGCTG-TAMRA-3 (unknown origin) assessed as change in melting temperature at 1 uM incubated for 1 hr in dark condition by FRET-based melting assay; assay type: nucleic-acid assay; method in brief: as §1
Quadruplex DNA [6] = assay: Stabilization of G-quadruplex c-MYC 5-FAM-TGGGGAGGGTGGGGAGGGTGGGGAAGG-TAMRA- 3 (unknown origin) assessed as change in melting temperature at 1 uM incubated for 1 hr in dark condition by FRET-based melting assay; assay type: nucleic-acid assay; method in brief: as §1
Quadruplex DNA [7] = assay: Stabilization of G-quadruplex h-TELO 5-FAM-TTGGGTTAGGGTTAGGGTTAGGGA-TAMRA-3 (unknown origin) assessed as change in melting temperature at 1 uM incubated for 1 hr in dark condition by FRET-based melting assay; assay type: nucleic-acid assay; method in brief: as §1
[8] = Reduction of BCL-2 oncogene expression in human K562 cells transfected with BCL-2 plasmid construct assessed as reduction in luciferase expression at 4 uM measured after 36 hrs by luciferase reporter assay; assay type: functional
Method in brief: (§2)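 K562 cells transfected with luciferase-expressing plasmids carrying the promoter G-quadruplex sequence of c-KIT, c-MYC or BCL-2, then ligand-treated. Relative luciferase expression measured.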

K562 [9] = assay: Induction of DNA damage in human K562 cells assessed as cells exhibiting DNA damage at 11 uM incubated for 24 hrs by DNA damage assay (reference value: 10.8%); assay type: functional
K562 [10] = assay: Attenuation of proto-oncogene expression in human c-KIT-positive K562 cells assessed as reduction in c-KIT oncogene expression at 2 uM measured after 24 hrs by qRT-PCR analysis relative to control; assay type: functional
Method in brief: (§3)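 K562 leukemia cells treated for 24 h. c-KIT, c-MYC and BCL-2 mRNA measured by qRT-PCR, with each gene normalized to 18s housekeeping gene expression. Reduction expressed relative to untreated cells.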

[11] = Reduction of c-KIT oncogene expression in human K562 cells transfected with c-KIT plasmid construct assessed as reduction in luciferase expression at 2 uM measured after 36 hrs by luciferase reporter assay; assay type: functional; method in brief: as §2
K562 [12] = assay: Attenuation of proto-oncogene expression in human c-KIT-positive K562 cells assessed as reduction in BCL-2oncogene expression at 2 uM measured after 24 hrs by qRT-PCR analysis relative to control; assay type: functional; method in brief: as §3
K562 [13] = assay: Induction of DNA damage in human K562 cells assessed as cells exhibiting DNA damage at 5.5 uM incubated for 24 hrs by DNA damage assay (reference value: 10.8%); assay type: functional
K562 [14] = assay: Attenuation of proto-oncogene expression in human c-KIT-positive K562 cells assessed as reduction in BCL-2oncogene expression at 4 uM measured after 24 hrs by qRT-PCR analysis relative to control; assay type: functional; method in brief: as §3
[15] = Reduction of c-KIT oncogene expression in human K562 cells transfected with c-KIT plasmid construct assessed as reduction in luciferase expression at 4 uM measured after 36 hrs by luciferase reporter assay; assay type: functional; method in brief: as §2
[16] = Reduction of c-KIT protein expression in human K562 cells at 2 uM measured after 24 hrs by Western blotting analysis relative to control; assay type: functional
Method in brief: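 Lysates of treated K562 cells probed by Western blot for c-KIT protein, with GAPDH as housekeeping reference.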

K562 [17] = assay: Attenuation of proto-oncogene expression in human c-KIT-positive K562 cells assessed as reduction in c-KIT oncogene expression at 4 uM measured after 24 hrs by qRT-PCR analysis relative to control; assay type: functional; method in brief: as §3
K562 [18] = assay: Attenuation of proto-oncogene expression in human c-KIT-positive K562 cells assessed as reduction in c-MYC oncogene expression at 2 uM measured after 24 hrs by qRT-PCR analysis relative to control; assay type: functional; method in brief: as §3
[19] = Reduction of c-MYC oncogene expression in human K562 cells transfected with c-MYC plasmid construct assessed as reduction in luciferase expression at 4 uM measured after 36 hrs by luciferase reporter assay; assay type: functional; method in brief: as §2
[20] = Reduction of c-MYC oncogene expression in human K562 cells transfected with c-MYC plasmid construct assessed as reduction in luciferase expression at 2 uM measured after 36 hrs by luciferase reporter assay; assay type: functional; method in brief: as §2
[21] = Reduction of BCL-2 oncogene expression in human K562 cells transfected with BCL-2 plasmid construct assessed as reduction in luciferase expression at 2 uM measured after 36 hrs by luciferase reporter assay; assay type: functional; method in brief: as §2

Compound | ΔTm (Quadruplex DNA [1]) [°C] | ΔTm (Quadruplex DNA [2]) [°C] | ΔTm (Quadruplex DNA [3]) [°C] | ΔTm (Quadruplex DNA [4]) [°C] | ΔTm (Quadruplex DNA [5]) [°C] | ΔTm (Quadruplex DNA [6]) [°C] | ΔTm (Quadruplex DNA [7]) [°C] | other results
NCCn1cc(-c2ccc3[nH]c4ccccc4c3c2)nn1 | < 5.5 | < 5.5 | < 5.5 | < 5.5 | < 5.5 | < 5.5 | < 5.5 | 
CN(C)CCCn1cc(-c2ccc3oc4ccccc4c3c2)nn1 | < 6 | < 6 | < 6 | < 6 | < 6 | < 6 | < 6 | 
Nc1nc(CC(=O)Nc2nc(CC(=O)NCCCn3cc(-c4ccc5oc6ccccc6c5c4)nn3)cs2)cs1 | < 6 | < 6 | < 6 | < 6 | < 6 | < 6 | < 6 | 
CN(C)CCCn1cc(-c2ccc3[nH]c4ccccc4c3c2)nn1 | < 5.5 | < 5.5 | < 5.5 | < 5.5 | < 5.5 | < 5.5 | < 5.5 | 
C[n+]1ccc(-c2c3nc(c(-c4cc[n+](C)cc4)c4ccc([nH]4)c(-c4cc[n+](C)cc4)c4nc(c(-c5cc[n+](C)cc5)c5ccc2[nH]5)C=C4)C=C3)cc1.[Cl-].[Cl-].[Cl-].[Cl-] [TMPYP4 CHLORIDE] |  |  |  |  |  |  |  | inhibition at 4 µM [8]: 39.7%; Activity (K562 [9]): 30.3%; inhibition at 2 µM (K562 [10]): 30%; inhibition at 2 µM [11]: 20.1%; inhibition at 2 µM (K562 [12]): 37%; Activity (K562 [13]): 27.6%; inhibition at 4 µM (K562 [14]): 45%; inhibition at 4 µM [15]: 34.1%; inhibition at 2 µM [16]: 10%; inhibition at 4 µM (K562 [17]): 48%; inhibition at 2 µM (K562 [18]): 11%; inhibition at 4 µM [19]: 45.3%; inhibition at 2 µM [20]: 24.4%; inhibition at 2 µM [21]: 20.7%
NCCCCC(N)C(=O)Nc1ccc(-n2cc(-c3ccc4[nH]c5ccccc5c4c3)nn2)cc1 (stereo not drawn) | < 5.5 | < 5.5 | < 5.5 | < 5.5 | < 5.5 | < 5.5 | < 5.5 | 
O=C(Nc1ccc(-n2cc(-c3ccc4[nH]c5ccccc5c4c3)nn2)cc1)C1CCCN1 (stereo not drawn) | < 5.5 | < 5.5 | < 5.5 | < 5.5 | < 5.5 | < 5.5 | < 5.5 | 
NCCn1cc(-c2ccc3oc4ccccc4c3c2)nn1 | < 6 | < 6 | < 6 | < 6 | < 6 | < 6 | < 6 | 
Nc1nc(CC(=O)Nc2nc(CC(=O)NCCCn3cc(-c4ccc5[nH]c6ccccc6c5c4)nn3)cs2)cs1 | < 5.5 | < 5.5 | < 5.5 | < 5.5 | < 5.5 | < 5.5 | < 5.5 | 

Continued, in another order:

ΔTm (Quadruplex DNA [1]) [°C] | ΔTm (Quadruplex DNA [2]) [°C] | ΔTm (Quadruplex DNA [3]) [°C] | ΔTm (Quadruplex DNA [4]) [°C] | ΔTm (Quadruplex DNA [5]) [°C] | ΔTm (Quadruplex DNA [6]) [°C] | ΔTm (Quadruplex DNA [7]) [°C] | Compound | other results
< 6 | < 6 | < 6 | < 6 | < 6 | < 6 | < 6 | NCCCCC(N)C(=O)Nc1ccc(-n2cc(-c3ccc4oc5ccccc5c4c3)nn2)cc1 (stereo not drawn) | 
< 6 | < 6 | < 6 | < 6 | < 6 | < 6 | < 6 | O=C(Nc1ccc(-n2cc(-c3ccc4oc5ccccc5c4c3)nn2)cc1)C1CCCN1 (stereo not drawn) | 
< 5.5 | < 5.5 | < 5.5 | < 5.5 | < 5.5 | < 5.5 | < 5.5 | Nc1ccc(-n2cc(-c3ccc4[nH]c5ccccc5c4c3)nn2)cc1 | 
< 6 | < 6 | < 6 | < 6 | < 6 | < 6 | < 6 | Nc1ccc(-n2cc(-c3ccc4oc5ccccc5c4c3)nn2)cc1 | 
